Experimental data as given in ChEMBL document CHEMBL1127322, “Selective protection and relative importance of the carboxylic acid groups of zaragozic acid A for squalene synthase inhibition” (J Med Chem, 1994).
Calls of active or inactive are those of the source. The calls are words filed in the database; no cut-off is given here.

Tests used:
Mus musculus [1] = assay: Tested in vivo for inhibition at a dose of 40 mg/kg, p.o. in oral mouse assay; Not active; format: functional, organism-based; design: dose 40 mg/kg
How it was run: (§1)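 Mice (22.5–27.5 g, six per group) received compound orally as a suspension in 5% emulphor. After 30 min they were given [5-³H]-mevalonolactone sc (0.5 μCi/animal) and were killed 30 min later. Livers were saponified and extracted with petroleum ether, and nonsaponifiable dpm was counted. Inhibition was calculated against incorporation in control animals.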

Mus musculus [2] = assay: Tested in vivo for inhibition at a dose of 24 mg/kg, p.o. in oral mouse assay; format: functional; how it was run: as §1
Mus musculus [3] = assay: Tested in vivo for inhibition at a dose of 40 mg/kg, p.o. in oral mouse assay; format: functional; how it was run: as §1
Mus musculus [4] = assay: Effective dose required for 50 percent inhibition of mouse liver squalene synthase at a dose of 40 mg/kg, po

SMILES: C=C(CCC12OC(C(=O)O)C(O)(C(=O)OC)C(C(=O)OC)(O1)[C@@H](OC(=O)/C=C/[C@@H](C)C[C@@H](C)CC)[C@H]2O)C(OC(C)=O)[C@H](C)Cc1ccccc1 (some centres undefined)
- inhibition (Mus musculus [1]): inactive

SMILES: C=C(CCC12OC(C(=O)O)C(O)(C(=O)O)C(C(=O)OC)(O1)[C@@H](OC(=O)/C=C/[C@@H](C)C[C@@H](C)CC)[C@H]2O)C(OC(C)=O)[C@H](C)Cc1ccccc1 (some centres undefined)
- inhibition (Mus musculus [1]): inactive

SMILES: C=C(CCC12OC(C(=O)OCCC(C)C)C(O)(C(=O)O)C(C(=O)OC)(O1)[C@@H](OC(=O)/C=C/[C@@H](C)C[C@@H](C)CC)[C@H]2O)C(OC(C)=O)[C@H](C)Cc1ccccc1 (some centres undefined)
- inhibition (Mus musculus [1]): inactive

SMILES: C=C(CCC12OC(C(=O)OC)C(O)(C(=O)O)C(C(=O)O)(O1)[C@@H](OC(=O)/C=C/[C@@H](C)C[C@@H](C)CC)[C@H]2O)C(OC(C)=O)[C@H](C)Cc1ccccc1 (some centres undefined)
- inhibition in vivo at 24 mg/kg (Mus musculus [2]): 32%

SMILES: C=C(CCC12OC(C(=O)OCc3ccccc3)C(O)(C(=O)O)C(C(=O)O)(O1)[C@@H](OC(=O)/C=C/[C@@H](C)C[C@@H](C)CC)[C@H]2O)C(OC(C)=O)[C@H](C)Cc1ccccc1 (some centres undefined)
- inhibition in vivo at 24 mg/kg (Mus musculus [2]): 36%

SMILES: C=C(CCC12OC(C(=O)O)C(O)(C(=O)O)C(C(=O)O)(O1)[C@@H](OC(=O)/C=C/[C@@H](C)C[C@@H](C)CC)[C@H]2O)C(OC(C)=O)[C@H](C)Cc1ccccc1 (some centres undefined)
- inhibition in vivo at 40 mg/kg (Mus musculus [3]): 11%

SMILES: C=C(CCC12OC(C(=O)OCCC(C)C)C(O)(C(=O)OC)C(C(=O)O)(O1)[C@@H](OC(=O)/C=C/[C@@H](C)C[C@@H](C)CC)[C@H]2O)C(OC(C)=O)[C@H](C)Cc1ccccc1 (some centres undefined)
- ED50 (Mus musculus [4]): 18 mg/kg

SMILES: C=C(CCC12OC(C(=O)OCCC(C)C)C(O)(C(=O)O)C(C(=O)O)(O1)[C@@H](OC(=O)/C=C/[C@@H](C)C[C@@H](C)CC)[C@H]2O)C(OC(C)=O)[C@H](C)Cc1ccccc1 (some centres undefined)
- inhibition in vivo at 40 mg/kg (Mus musculus [3]): 62%

SMILES: C=C(CCC12OC(C(=O)O)C(O)(C(=O)OC)C(C(=O)O)(O1)[C@@H](OC(=O)/C=C/[C@@H](C)C[C@@H](C)CC)[C@H]2O)C(OC(C)=O)[C@H](C)Cc1ccccc1 (some centres undefined)
- inhibition in vivo at 40 mg/kg (Mus musculus [3]): 43%
